Test results published in publication PMC7315572 (ACS Omega, 2020).

Tests used:
[1] = tested on: K562 human myelogenous leukemia cells; test: MTS cell viability assay in K562 cells; format: cell-based; conditions: 72 h
Summary of the method: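 K562 cells were grown in IMDM with 10% FBS and 5% penicillin/streptomycin at 37 °C in 5% CO2. They were seeded at 2000 cells/well, left overnight, then given fresh medium containing the test compound for 72 h. MTS was added for 2 h, with absorbance read at 490 nm against a 690 nm reference. % cell death = (control − sample)/control × 100. IC50 came from dose-response curves, using triplicates from a single experiment ± SEM.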

erythroid cells = conditions: cited from earlier work
[2] = tested on: γ-globin mRNA expression in the K562 human myelogenous leukemia cell line; test: γ-globin mRNA expression in K562 cells by RT-qPCR; format: cell-based; conditions: K562, concentration not printed (at or near LSD1 IC50)
[3] = tested on: γ-globin mRNA expression in human CD34+ erythroid progenitor cells; test: γ-globin mRNA expression in CD34+ erythroid progenitor cells by RT-qPCR; format: cell-based
[4] = tested on: β-globin mRNA expression in human CD34+ erythroid progenitor cells; test: β-globin mRNA expression in CD34+ erythroid progenitor cells by RT-qPCR; format: cell-based; conditions: for Fold increase in β-globin mRNA: concentration not given
Townes SS mice = test: HbF induction in Townes SS mice; format: in vivo, mouse; conditions: 10 mg/kg, 2 weeks of treatment
Summary of the method: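 Townes SS mice were dosed at 10 mg/kg for 2 weeks (route not specified). F-cells and F-reticulocytes were counted by flow cytometry on 5–10 μL of tail-vein blood. γ-Globin was measured by HPLC against each animal's pretreatment baseline. Each value is the mean of three animals + SEM.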

recombinant LSD1/CoREST = recombinant LSD1/CoREST (Homo sapiens, UniProt O60341); conditions: IC50 ND; cited from earlier work
spermine oxidase (SMOX) = conditions: cited from earlier work

For `N[C@@H]1C[C@H]1c1ccccc1` (racemic) [Tranylcypromine, tranylcypromine], the “Cytotoxicity in K562 cells (in words)” value [1] is listed as “minimal cytotoxicity” and the “Induction of HbF in erythroid cells (in words)” value (erythroid cells) is listed as “dose-dependent induction”.
In the case of `NC(=O)NO` [HU, hydroxyurea], the “Fold increase in γ-globin mRNA expression” value [2] is reported as 2.3 fold, the “Increase in γ-globin mRNA (in words, compared with K562)” value [3] is reported as “analogous to levels observed in the K562 line” and the “Fold increase in β-globin mRNA” value [4] is reported as “no effect”.
In the case of `c1ccc([C@@H]2C[C@H]2NC2CCNCC2)cc1` [compound 2], the “Effect on β-globin mRNA levels (in words)” value ([4]; both 20 and 50 nM) is reported as “marked decrease”.
In the case of `Nc1n[nH]c(NCc2ccccc2Oc2ccc(-c3ccccc3)cc2)n1` [compound 8], the “Increase in HbF-containing erythrocytes (F-cells)” value (Townes SS mice; Townes SS mice, flow cytometry) is listed as “significant increases”, the “Increase in γ-globin (HbF content) by HPLC relative to baseline/pretreatment” value (Townes SS mice; Townes mouse) is listed as 87% and the “LSD1 % inhibition at 10 μM” value (recombinant LSD1/CoREST) is listed as “ND (50.0% inhibition at 10 μM)[52]”. For the same compound, the “Inhibition of spermine oxidase (SMOX) (in words)” value (spermine oxidase (SMOX)) was “inhibit”.
For Hemin, the “Fold increase in γ-globin mRNA expression” value [2] was 2.4 fold, the “Increase in γ-globin mRNA (in words, compared with K562)” value [3] was “analogous to levels observed in the K562 line” and the “Fold increase in β-globin mRNA” value [4] was 1.4 fold.
